# Results from ChEMBL document CHEMBL4342509, “New 8-Nitroquinolinone Derivative Displaying Submicromolar in Vitro Activities against Both Trypanosoma brucei and cruzi” (ACS Med Chem Lett, 2020).
# Legend:
# [1] = system: Trypanosoma brucei brucei; test: Antitrypanosomal activity against blood stream form of Trypanosoma brucei brucei S427 trypomastigotes overexpressing NTR assessed as inhibition of parasite growth; type: functional, organism-based
# [2] = system: Trypanosoma brucei brucei; test: Antitrypanosomal activity against bloodstream form of wild type Trypanosoma brucei brucei S427 trypomastigotes assessed as inhibition of parasite growth; type: functional, organism-based
# Leishmania infantum = test: Antileishmanial activity against Leishmania infantum MHOM/MA/67/ITMAP-263 axenic amastigotes expressing luciferase plasmid assessed as reduction in parasite viability incubated for 48 hrs by Steady Glow reagent based luminescence assay; type: functional, organism-based; details: MHOM/MA/67/ITMAP-263, 48 h
# [3] = system: Trypanosoma brucei brucei; test: Antitrypanosomal activity against Trypanosoma brucei brucei AnTat 1.9 trypomastigotes assessed as reduction in parasite viability incubated for 69 hrs by Alamar Blue dye based assay; type: functional, organism-based; details: AnTat 1.9, 69 h
# Method in brief: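 Bloodstream AnTat 1.9 parasites grown at 37°C, 5% CO₂ in MEM with Earle's salts (Baltz-type) plus 0.5 mM mercaptoethanol, 1.5 mM L-cysteine, 0.05 mM bathocuproine sulfate and 20% heat-inactivated horse serum. EC50 from nonlinear regression, three independent experiments in duplicate.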
# HepG2 [4] = test: Cytotoxicity against human HepG2 cells assessed as reduction in cell viability incubated for 72 hrs by MTT assay; type: cell-based; details: hepg2, 72 h
# [5] = Selectivity index, ratio of CC50 for human HepG2 cells to EC50 for Trypanosoma brucei brucei trypomastigotes AnTat 1.9; type: toxicity; details: read-out: Ratio CC50/EC50
# [6] = Microsomal stability in CD-1 mouse liver microsomes in presence of NADP measured up to 40 mins by LC-MS analysis; type: ADME, Microsome
# Method in brief: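 Compound incubated in duplicate with female CD-1 mouse microsomes at 37°C in 50 mM phosphate pH 7.4. Cofactors: 5 mM MgCl₂, 1 mM NADP, 0.4 U/mL G6PDH and 5 mM glucose-6-phosphate. […] Propranolol reference.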
# [7] = Permeability of the compound in pH 7.4 Prisma HT buffer at 100 uM incubated for 4 hrs by PAMPA-BBB assay method; type: ADME; details: read-out: permeability
# [8] = Thermodynamic solubility of the compound in phosphate buffer at pH 7.4 by shake flask method; type: physicochemical
# Method in brief: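 Shake-flask test, miniaturised: 10 µL of a 50 mM stock in 990 µL phosphate buffer pH 7.4 (ionic strength 50 mM), n=4. Shaken 24 h at room temperature, then centrifuged 12,225 × g for 5 min. Supernatant mixed 1:1 with acetonitrile and read by UV spectrophotometry at compound λmax. Quantified against a three-point calibration (0, 25, 50 µM).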
# Leishmania donovani [9] = test: Antileishmanial activity against wild type Leishmania donovani BOB (MHOM/SD/62/1S-CL2D) promastigotes assessed as inhibition of parasite growth incubated for 72 hrs by resazurin dye based assay; type: functional, organism-based
# Method in brief: (§1)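 LdBOB promastigotes grown at 26 °C in modified M199; NTR1- or NTR2-overexpressing lines kept under nourseothricin (100 µg/mL). Triplicate cultures seeded at 5×10^4 parasites/mL with drug for 72 h; 50 µM resazurin added, fluorescence (ex 528/em 590 nm) read after a further 4 h.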
# Leishmania donovani [10] = test: Antileishmanial activity against Leishmania donovani BOB (MHOM/SD/62/1S-CL2D) promastigotes overexpressing NTR1 assessed as inhibition of parasite growth incubated for 72 hrs by resazurin dye based assay; type: functional, organism-based; method in brief: as §1
# Leishmania donovani [11] = test: Antileishmanial activity against Leishmania donovani BOB (MHOM/SD/62/1S-CL2D) promastigotes overexpressing NTR2 assessed as inhibition of parasite growth incubated for 72 hrs by resazurin dye based assay; type: functional, organism-based; method in brief: as §1
# HepG2 [12] = test: Genotoxicity in human HepG2 cells assessed as induction of DNA damage at 1 to 10 uM incubated for 2 to 72 hrs by alkaline comet assay; type: toxicity, cell-based; details: hepg2, 10 µM
# Method in brief: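 Cells embedded in 0.7% low-melting agarose on film. Alkaline electrophoresis at pH >13, 24 min at 0.8 V/cm, then neutralised, ethanol-fixed and SYBR Gold stained. % tail DNA is the median of 100 cells (two deposits); 1 mM MMS positive control; three independent experiments.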
# [13] = Toxicity in orally dosed Swiss mouse administered once daily for 5 days; type: organism-based; details: in vivo, po
# [14] = Toxicity in Swiss mouse assessed as lesions on kidney at 25 mg/kg, po administered once daily for 5 days; type: organism-based; details: in vivo, 120 h
# [15] = Toxicity in Swiss mouse assessed as lesions on liver at 25 mg/kg, po administered once daily for 5 days; type: organism-based; details: in vivo, 120 h
# [16] = Toxicity in Swiss mouse assessed as lesions on brain at 25 mg/kg, po administered once daily for 5 days; type: organism-based; details: in vivo, 120 h
# [17] = Toxicity in Swiss mouse assessed as lesions on heart at 25 mg/kg, po administered once daily for 5 days; type: organism-based; details: in vivo, 120 h
# [18] = Toxicity in Swiss mouse assessed as lesions on lung at 25 mg/kg, po administered once daily for 5 days; type: organism-based; details: in vivo, 120 h
# [19] = Half life in Swiss mouse at 25 mg/Kg, po measured up to 24 hrs by LCMS analysis; type: ADME, organism-based; details: in vivo
# Method in brief: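 Female Swiss mice, 8 weeks old, n=4, given a suspension by oral gavage at 25 mg/kg. Tail blood (100 µL, heparin) drawn at 0.5, 1, 3, 6, 9, 12 and 24 h. Samples extracted with ACN containing megalol internal standard plus QuEChERS salts. Analysed by LC-MS/MS (C8 column, negative ESI, MRM); calibration 10–1,000 ng/ml, LLOQ 10 ng/ml.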
# Trypanosoma cruzi = test: Antitrypanosomal activity against Trypanosoma cruzi CL Brener amastigotes infected in African green monkey Vero cells assessed as reduction in parasite growth incubated for 120 hrs at 24 hrs post-infection and measured on day 6 post-infection by hemocytometer based light microscopy; type: functional, organism-based
# Method in brief: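 Compounds, 2–4-fold serial dilutions over 0,1–25 µM final, applied for 120 h at 37°C. On day 6, released trypomastigotes pooled, centrifuged and counted by haemocytometer. EC50 by nonlinear regression; two experiments, triplicate wells.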
# Leishmania donovani [20] = test: Selectivity index, ratio of EC50 for wild type Leishmania donovani BOB (MHOM/SD/62/1S-CL2D) promastigotes to EC50 for Leishmania donovani BOB (MHOM/SD/62/1S-CL2D) promastigotes overexpressing NTR1; type: functional
# [21] = system: Trypanosoma brucei brucei; test: Selectivity index, ratio of EC50 for bloodstream form of wild type Trypanosoma brucei brucei S427 trypomastigotes to EC50 for blood stream form of Trypanosoma brucei brucei S427 trypomastigotes overexpressing NTR; type: functional
# [22] = Toxicity in Swiss mouse assessed as apathy occurence at 50 mg/kg, po administered once daily for 5 days measured for 1 hr; type: organism-based; details: in vivo
# Plasma proteins = test: Plasma protein binding incubated for 4 hrs by LCMS analysis
# [23] = Electrochemical behavior of the compound assessed as redox potential corrected toward normal hydrogen electrode by cyclic voltammetry
smiles,measurement,setting,value
O=c1[nH]c2c([N+](=O)[O-])cc(Br)cc2cc1Cl,EC50,[1],20 nM
same,EC50,[2],300 nM
same,EC50,Leishmania infantum,6700 nM
same,EC50,[3],12 nM
same,CC50,HepG2 [4],18100 nM
same,selectivity ratio,[5],1510
same,t1/2,[6],> 0.667 h
same,"Papp at 4 h, 100 µM",[7],40.5 ×10⁻⁶ cm/s
same,Therm_solubility,[8],21.7 µM
same,EC50,Leishmania donovani [9],4700 nM
same,EC50,Leishmania donovani [10],300 nM
same,EC50,Leishmania donovani [11],2900 nM
same,Activity,HepG2 [12],Non-Toxic
same,NOAEL at 120 h,[13],25 mg/kg
same,Activity,[14],Non-Toxic
same,Activity,[15],Non-Toxic
same,Activity,[16],Non-Toxic
same,Activity,[17],Non-Toxic
same,Activity,[18],Non-Toxic
same,t1/2,[19],2.9 h
same,EC50,Trypanosoma cruzi,500 nM
same,Ratio EC50,Leishmania donovani [20],16
same,Ratio EC50,[21],15
same,Activity,[22],Toxic
same,Activity,Plasma proteins,99%
same,Activity,[23],-0.37 V
